UPR XBP1 act: activators of adaptive arm of unfolded protein response (XBP1); CHO-XBP1 luciferase reporter, IRE1-XBP1 UPR activation, luminescence; percent of tunicamycin response, DMSO as zero; activation, % at 20 µM; 330,000 compounds, 0.33% hits;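 active = versus positive control, 20 µM dose yields 30% or more activation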
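Signal: luciferase luminescence; Assay system: CHO-XBP1 luciferase reporter cells; Amount: one thousand reporter cells per well; Dosing: 20 µM single concentration, DMSO 1%; Benchmarks: high control tunicamycin 10 µg/mL final, low control DMSO vehicle only; Schedule: 6 h compound exposure at 37 °C, 5% CO2; Evaluation: percent activation relative to tunicamycin reference.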
CHOP inhibitor: CHOP inhibition in unfolded protein response | AID 2732 | 220,000 compounds, 3.8% hits | inhibition, % at 10 µM | CHO-K1 CHOP-promoter luciferase, tunicamycin-induced, 15-18 h;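 active = compounds that reduced the stress-induced luciferase reporter signal by more than about 70% of percent inhibition, limit read from the data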
UPR CHOP act: activators of apoptotic arm of unfolded protein response (CHOP); CHO-CHOP luciferase reporter, UPR activation, luminescence; percent of tunicamycin response over DMSO baseline; activation, % at 10 µM; 330,000 compounds, 0.34% hits; AID 449763;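 active = at 10 µM dose, activation of 40% or more, normalized to positive control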
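assay system = CHO CHOP reporter cells | amount = 500 CHO-CHOP cells per well | buffer or medium = F12 with 10% FBS | incubation = 16-18 h cell attachment, then 6 h compound exposure, 37 °C | detection = luminescence read with Steady-Glo | read-out = percent activation relative to tunicamycin control | controls = tunicamycin high control, DMSO low control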
VLA-4 inh: inhibition in a human VLA-4 binding assay; 330,000 compounds, 0.2% hits; inhibition, % (about 7 µM as worked out from the volumes in the protocol); VLA-4 expressing cells, ligand binding flow cytometry; P13612; in the data active = inhibition above about 50%
Target sequence (P13612 whole entry, looked up): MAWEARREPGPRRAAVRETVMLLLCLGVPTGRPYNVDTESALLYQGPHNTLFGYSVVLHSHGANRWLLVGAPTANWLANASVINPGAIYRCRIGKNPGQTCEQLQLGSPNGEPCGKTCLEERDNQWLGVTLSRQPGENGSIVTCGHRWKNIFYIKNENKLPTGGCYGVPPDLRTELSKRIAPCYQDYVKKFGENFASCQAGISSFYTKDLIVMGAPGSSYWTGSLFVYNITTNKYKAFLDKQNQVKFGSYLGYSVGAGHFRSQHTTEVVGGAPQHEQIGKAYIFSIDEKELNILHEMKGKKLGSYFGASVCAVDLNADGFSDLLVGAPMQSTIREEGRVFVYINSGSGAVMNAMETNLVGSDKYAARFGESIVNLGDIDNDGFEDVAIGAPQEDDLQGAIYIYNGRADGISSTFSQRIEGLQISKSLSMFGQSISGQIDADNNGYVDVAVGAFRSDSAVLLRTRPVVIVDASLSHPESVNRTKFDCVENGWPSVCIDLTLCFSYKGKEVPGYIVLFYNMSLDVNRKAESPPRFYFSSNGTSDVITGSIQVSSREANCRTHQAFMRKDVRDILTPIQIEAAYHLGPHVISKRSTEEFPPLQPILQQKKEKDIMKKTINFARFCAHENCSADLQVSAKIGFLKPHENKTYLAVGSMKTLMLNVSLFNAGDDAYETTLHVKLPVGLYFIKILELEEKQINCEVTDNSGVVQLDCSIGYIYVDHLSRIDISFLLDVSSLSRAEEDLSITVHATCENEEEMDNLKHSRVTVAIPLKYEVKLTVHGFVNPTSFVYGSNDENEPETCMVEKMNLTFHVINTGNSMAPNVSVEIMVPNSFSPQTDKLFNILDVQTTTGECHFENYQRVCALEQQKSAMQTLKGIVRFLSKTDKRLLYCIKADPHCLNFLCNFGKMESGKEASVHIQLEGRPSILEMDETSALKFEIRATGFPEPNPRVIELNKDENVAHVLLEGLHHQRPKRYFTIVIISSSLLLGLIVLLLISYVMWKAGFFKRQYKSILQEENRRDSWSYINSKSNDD
Beta2AR agonist: human beta-2 adrenergic receptor agonism by FAP | P07550 | Am2.2-beta2AR cells, FAP receptor internalization, flow cytometry | response, % (test concentration not listed) | 340,000 compounds, 0.43% hits;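 active = response above a set limit, near 3 SD of response in nonfluorescent compounds, cut at about 42% in these data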
Hits are given with their value; . = inactive; / = no result shown. The sample as a whole holds a higher share of hits than the screen did.

SMILES	UPR XBP1 act	CHOP inhibitor	UPR CHOP act	VLA-4 inh	Beta2AR agonist
CCOc1cc(/C=C2\SC(=O)N(CC(=O)Nc3ccccc3F)C2=O)cc([N+](=O)[O-])c1O	.	93	.	.	.
CCOc1nc(Nc2ccc(OC)c(Cl)c2)nc(OCC)n1	.	83	.	.	.
CCOc1ccc(/C=N/NC(=O)COc2ccccc2-c2ccccc2)cc1	.	78.3	.	.	.
NNc1ncnc2c1cnn2-c1ccccc1	.	.	.	.	.
COc1cc(Cl)c(C)cc1NC(=O)CSc1ccccc1	.	.	.	.	.
Cn1c(C(C#N)C(=O)Cc2cccc3ccccc23)nc2ccccc21 (centres undefined)	.	75	.	.	.
N/C(=N\c1nc2ccccc2o1)NC(=O)c1ccccc1	.	85	.	.	.
COc1ccc(N(C(=O)c2cccnc2)S(=O)(=O)c2ccc(F)cc2)cc1	.	/	.	.	.
COc1cc(/C=N/NC(=O)c2nnn(-c3nonc3N)c2C(C)C)ccc1OCc1ccc(F)cc1	.	/	.	.	.
COc1ccc(OCC(CO)N2CCN(c3ccccc3)CC2)cc1 (centres undefined)	/	/	/	/	.
COCCNS(=O)(=O)c1ccc(OCC(=O)OC)c(Cl)c1	.	92	.	.	.
CCCc1nc2ccccc2c(C(=O)OCC(=O)Nc2cccc(S(=O)(=O)N3CCOCC3)c2)c1CC	.	76.8	.	.	.
CC(=C\c1ccccc1)/C=C1/SC(=S)N(CCCC(=O)O)C1=O	.	/	.	.	.
O=C1NC(=Nc2ccc(F)cc2)SC1Cc1ccc(F)cc1 (centres undefined)	.	.	.	.	.
O=C(O)CN1C(=O)/C(=C/c2ccsc2)SC1=S	.	.	.	.	.
C/C(=N\NC(=O)COc1ccc(C(C)(C)C)cc1)c1ccc(OC(F)F)cc1	.	94	.	.	.
O=C(NCc1ccccc1)c1onc(CSc2ccc(F)c(F)c2)c1C(=O)NCc1ccccc1	.	/	.	.	.
C[C@H](NC(=O)c1nc[nH]c1C(=O)NCCCCCNC(=O)OC(C)(C)C)C(=O)OC(C)(C)C	.	.	.	.	.
CC1CN(C(=O)CCC(=O)NCc2ccc(Cl)cc2)c2ccccc2O1 (centres undefined)	.	/	.	.	.
Cn1c(N)c(C(=O)COC(=O)CCOc2ccc(C(C)(C)C)cc2)c(=O)n(C)c1=O	.	71	.	.	.
COc1ccc([N+](=O)[O-])cc1NC(=O)C(C)c1ccccc1 (centres undefined)	.	.	.	.	.
CCOC(=O)NC(NCc1ccccc1Cl)(C(F)(F)F)C(F)(F)F	.	95	.	.	.
CC1=C(C(=O)Nc2ccccc2)C(c2ccc(C)cc2)N=C(Nc2nc3ccccc3o2)N1 (centres undefined)	.	88.5	74.5	.	.
N#C/C(=C(/O)CN1CCN(c2ccccc2F)CC1)c1nc(-c2ccc(Cl)cc2)cs1	.	82	.	.	.
Cc1ccccc1NS(=O)(=O)c1ccc(NC(=O)CSCc2ccc(Br)cc2)cc1	.	80	.	.	.
SMILES	UPR XBP1 act	CHOP inhibitor	UPR CHOP act	VLA-4 inh	Beta2AR agonist
CCc1ccc(-c2cc(C)no2)cc1S(=O)(=O)N1CCN(c2ccc(F)cc2)CC1	.	/	.	.	.
O=C(CNC(=O)N1CC(=O)Nc2ccccc21)Nc1ccccc1	.	/	.	.	.
CCOCCCNC(=O)c1c(N)n(-c2ccc3c(c2)OCO3)c2nc3ccccc3nc12	.	73	.	.	.
Cc1cc(C(=O)COC(=O)c2ccccc2O)c(C)n1CC1CCCO1 (centres undefined)	.	/	.	.	.
CCOc1ccc(S(=O)(=O)Nc2cc(SCC(=O)O)c(O)c3ccccc23)cc1	/	/	/	.	.
COc1ccc(N2CC(O)=C(c3nc(-c4ccc(Cl)cc4)cs3)C2=N)cc1	85	.	.	.	.
CCc1nnc(NC(=O)Cn2nc(-c3ccccc3OC)ccc2=O)s1	.	70	.	.	.
Cc1ccc(NC(=O)CN2C(=O)NC3(CCCc4ccccc43)C2=O)c(C)c1 (centres undefined)	.	/	.	/	.
COc1ccc(COc2ccc3c(C)cc(=O)oc3c2)cc1	.	/	.	.	.
O=C(NNc1c2ccccc2nc2ccccc12)c1ccccc1O	.	.	.	.	53
COc1ccccc1NC(=O)NC1(C(=O)N2CCCCC2)CCCCC1	.	/	.	.	.
O=C(/C=C/c1cccc(F)c1)N(c1ccccn1)C1CCCCC1	.	.	.	.	.
CSc1ncc(Cl)c(C(=O)Nc2nnc(SC/C=C/c3ccccc3)s2)n1	.	.	.	.	.
NC(=O)c1ccccc1N	.	/	.	.	.
CC(C)CC(=O)NC(=S)Nc1ccc(N2CCN(C(=O)c3cccs3)CC2)cc1	.	76	.	.	.
Cc1cc(C)c(C)c(OCCCCn2cnc3ccccc3c2=O)c1	.	91	.	.	.
CCCCCCc1cc2cc(S(=O)(=O)c3ccc(F)cc3)c(=O)oc2cc1O	.	94	.	.	.
CCOc1nc(C)ccc1-c1noc(-c2ccccc2OC)n1	.	71.8	.	.	.
Cc1ccccc1NC(=S)NC(NC(=O)COc1ccccc1)C(Cl)(Cl)Cl (centres undefined)	.	83	.	.	.
CC(C)Oc1ccc(C(=O)OCC(=O)N2CCCc3ccccc32)cc1	.	/	.	.	.
O=C(Nc1ccn(Cc2cccc3ccccc23)n1)c1cccnc1	.	.	.	.	.
COc1ccc(CNC(=O)CCC(=O)Nc2nnc(CC(C)C)s2)cc1	.	.	.	.	.
CC(C(=O)N1CCCCCC1)c1ccc([N+](=O)[O-])cc1 (centres undefined)	.	.	.	.	.
COCCC1CCCCN1C(=O)c1ccc2nc(Cc3ccccc3F)oc2c1 (centres undefined)	.	/	.	.	.
CCCC(=O)NC(=S)Nc1cccc(Cl)c1N1CCCC1	.	81	.	.	.
O=C(Cc1sc(Nc2ccccc2)nc1-c1ccccc1)NCc1ccccc1	.	.	.	.	.
CCOC(=O)c1cc2c3ccccc3n(CC)c2nc1N	.	73.3	.	.	.
CCOC(=O)c1ccccc1NC(=O)C1COc2ccccc2O1 (centres undefined)	.	74	.	.	.
CCCCSc1nnc(CNC(=O)C23CC4CC(CC(C4)C2)C3)n1Cc1ccccc1	.	85.4	.	.	.
Cc1ccnc(NC(=O)C2CCN(S(=O)(=O)c3ccc(C)c(C)c3)CC2)c1	.	/	.	.	.
